Screens as filed in PubChem BioAssay.
Only some compounds are listed: those with a hit (about 2% of all), similar ones and a draw of the others.
DENV2 CPE rescue: inhibitors of DENV2 cytopathic effect, primary screen, cell-based, plate reader, single concentration; DENV2-infected cells, cytopathic effect rescue; CPE inhibition, % at 9.99 µM; hit rate 1.7% among 350,000; in the data active = CPE inhibition above about 20%, passing the limit was not always enough; inconclusive = no clear call, values can overlap the other calls; tested in BHK-21 cells
XiGFP reactiv: activators of inactive X chromosome reactivation, primary screen, imaging, XiGFP fibroblasts, GFP high-content imaging, set 2; XiGFP mouse fibroblasts, % GFP-positive cells imaging, 3 d; cells co-treated with 5-aza-dC sensitizer; scaled so ellipticine positive control = 100%; activation, % at 7.58 µM; hit rate 0.055% among 360,000;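 active = mean normalized replicate activation at least 10% and every replicate at or above 10%; inconclusive = only one of the two criteria met; inactive = mean below 10% and not all replicates reach 10%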
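Assay system: SV40-immortalized XiGFP fibroblast cells, line 68-5-11; buffer or medium: DMEM plus 5-aza-dC sensitizer; compound: one concentration, pinned; timing: compounds 3 days, fix/stain 15 min at room temperature; benchmarks: positive control ellipticine, 6 µM final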
S100A4 inh HTS: inhibitors of S100A4-myosin IIA peptide binding, primary screen, biochemical, fluorescence polarization, TAMRA-MyoIIA peptide | Protein S100-A4 (Homo sapiens), P26447 | hit rate 0.14% among 360,000 | inhibition, % at 10.7 µM;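 active = mean inhibition of at least 70% across replicates, with every replicate also reaching that level; inconclusive = mean inhibition reaches 70% but some replicates fall short; inactive = mean inhibition below 70%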
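Test system: S100A4 monomer protein. Medium: HEPES buffer with Ca2+, pH 7.2. Reagent: fluorescent myosin IIA peptide, 5 nM. Compound dosing: single-point compound testing. Timing: 5 min between mix addition and reading. Benchmarks: DMSO neutral and TFP positive wells.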
E-sel inducer: E-selectin induction in HUVECs, primary screen, imaging, HUVEC, immunofluorescence imaging, single point; P16581; normalized: neutral wells 0, TNF-alpha wells 100; activation, % at 7.58 µM; hit rate 0.37% among 260,000;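 active = mean E-selectin-positive cell signal at least 10% of the positive control, reached in at least 60% of replicates, without over 20% cell loss; inconclusive = no rule given, readout overlaps actives, possibly toxicity-flagged; inactive = the rest, including those meeting only one limit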
Target sequence (P16581 whole entry, looked up): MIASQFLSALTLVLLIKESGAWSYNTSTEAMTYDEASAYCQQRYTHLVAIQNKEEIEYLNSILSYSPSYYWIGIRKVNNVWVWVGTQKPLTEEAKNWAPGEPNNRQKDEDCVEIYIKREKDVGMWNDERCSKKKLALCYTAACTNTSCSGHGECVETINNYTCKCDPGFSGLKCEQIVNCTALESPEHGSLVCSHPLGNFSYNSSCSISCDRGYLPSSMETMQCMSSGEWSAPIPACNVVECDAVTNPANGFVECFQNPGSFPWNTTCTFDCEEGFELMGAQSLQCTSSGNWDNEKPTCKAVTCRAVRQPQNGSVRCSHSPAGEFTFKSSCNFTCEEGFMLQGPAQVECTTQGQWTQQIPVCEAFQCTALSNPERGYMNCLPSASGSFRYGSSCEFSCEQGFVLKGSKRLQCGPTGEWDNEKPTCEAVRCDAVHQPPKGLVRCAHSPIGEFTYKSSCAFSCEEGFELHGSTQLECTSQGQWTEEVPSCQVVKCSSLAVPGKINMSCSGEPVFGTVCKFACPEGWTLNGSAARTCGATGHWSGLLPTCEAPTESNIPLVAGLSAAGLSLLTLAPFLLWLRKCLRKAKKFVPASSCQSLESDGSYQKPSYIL
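Test system: HUVEC | Signal: Immunofluorescence imaging | Read-out: Percent E-selectin-positive cells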
A number is an active result; - = inactive; ? = inconclusive; . = no result given; ! = a repeat was not active.

SMILES	DENV2 CPE rescue	XiGFP reactiv	S100A4 inh HTS	E-sel inducer
O=S(=O)(c1ccccc1)N1CC2(C1)[C@H](c1ccccc1)[C@@H](CO)N2CC1CCOCC1	36	-	-	-
Cc1ccccc1-c1ccc([C@@H]2[C@@H](CO)N3CCCCN(C(=O)c4cccnc4)C[C@H]23)cc1	49	-	-	-
COc1ccccc1NC(=O)c1ccc([N+](=O)[O-])o1	-	-	-	.
CCCCCCC(=O)O	58	.	-	.
CN1c2ccc(-c3ccccc3F)cc2[C@@H]2[C@@H](CCN2C(=O)c2cccc(F)c2)[C@@H]1CO	76	-	.	-
CO[C@H]1CN(C)C(=O)c2ccc(NC(C)=O)cc2OC[C@H](C)N(C(=O)C2CCC2)C[C@@H]1C	30.1	-	-	-
O=C(NCC[C@@H]1CC[C@@H](NC(=O)C2CCOCC2)[C@@H](CO)O1)Nc1ccc(Cl)cc1	38	-	-	-
COc1ccc(NC(=O)N(C)C[C@@H]2Oc3ccc(NC(=O)c4ccncc4)cc3CC(=O)N([C@H](C)CO)C[C@@H]2C)cc1	44	-	-	226
CCc1cc(Cn2nc(-c3ccccc3)cc2C(=O)NCc2cccc(Br)c2)on1	90	-	-	-
COc1ccccc1NC(=O)N1CC(=O)N2[C@H](CO)[C@@H](c3ccc(-c4ccc(F)cc4)cc3)[C@H]2C1	28.6	-	-	-
COc1cc(C2NC(=O)NC(C)=C2C(=O)OC2CCCC(C)C2)cc(Br)c1O (stereo not drawn)	46	-	-	-
COc1cc(C(=O)NCCOc2ccccc2)cc(OC)c1OC	-	-	-	-
CC(C)NC(=O)N(C)C[C@H]1Oc2ccc(NS(=O)(=O)c3cccs3)cc2CC(=O)N([C@@H](C)CO)C[C@@H]1C	-	-	-	-
Cc1ccccc1CN1CCN(S(C)(=O)=O)CC1	.	.	-	.
CCCN1CCN(CCCNC(=O)C(CC)n2nc(C)c3sc4ccccc4c3c2=O)CC1 (stereo not drawn)	-	-	113	.
Cc1ccccc1-c1ccc([C@H]2[C@@H](CO)N3CCCCN(C(=O)c4cccnc4)C[C@H]23)cc1	-	-	-	-
CC1CCC(CN2CCN=C2Nc2ccccc2)CC1 (stereo not drawn)	40.1	-	-	-
C[C@@H]1CN([C@H](C)CO)C(=O)Cc2cc(NS(=O)(=O)c3ccccc3)ccc2O[C@@H]1CN(C)Cc1ccccc1	-	-	79	-
C/C=C/c1ccc(C2[C@H]3CNC[C@@H]2N3Cc2nccs2)cc1 (stereo partly drawn)	39!	-	-	-
CC1CCCCN1CCNC(=O)c1cc2c(-c3ccccc3F)nn(C)c2s1 (stereo not drawn)	?	-	-	-
Cc1ccccc1S(=O)(=O)N1CC[C@@H]2[C@H]1c1cc(-c3ccc(F)cc3)ccc1N(C)[C@H]2CO	-	-	-	-
O=C(COc1ccc(-c2nnco2)cc1)NCc1ccccc1Cl	43	-	-	.
CCNC(=O)C[C@H]1CC[C@H]2[C@@H](COC[C@H](O)CN2C(=O)CC)O1	-	-	-	-
Cc1ccc(-c2cc(=O)c3ccccc3[nH]2)cc1	.	-	-	-
O=S(=O)(N[C@H]1CC[C@H](CCn2cc(Cc3ccccc3)nn2)O[C@H]1CO)c1ccccc1F	-	-	-	-
SMILES	DENV2 CPE rescue	XiGFP reactiv	S100A4 inh HTS	E-sel inducer
COc1ccc(Cc2nnc(NC(=O)c3ccccc3Cl)s2)cc1OC	40.8	-	-	.
NC(=O)C1CCN(C(=O)CCSc2ccc(Cl)cc2)CC1	-	-	-	.
O=C(NCc1ccccn1)c1ccc(Cl)c(S(=O)(=O)Nc2ccccc2C(=O)NCc2ccccn2)c1	-	-	-	-
COc1ccccc1NC(=O)N1CC(=O)N2[C@@H](CO)[C@H](c3ccc(C#Cc4ccc(F)cc4)cc3)[C@@H]2C1	33.1	-	-	-
O=C([C@H]1[C@H](CO)[C@H]2Cn3c(cccc3=O)[C@@H]1N2CC1CCCCC1)N1CCOCC1	62.9	-	-	-
C/C=C/c1ccc([C@H]2[C@@H](CO)N3C(=O)CN(S(=O)(=O)c4cccc(F)c4)C[C@@H]23)cc1	43	-	-	-
COc1ccc(C2C(C(=O)N3CCCC3)CC(=O)N2c2ccc(OC)cc2)cc1 (stereo not drawn)	.	.	.	-
COc1ccc(CNC(=O)C[C@H]2CC[C@H](NC(=O)c3ccc4c(c3)OCO4)[C@@H](CO)O2)cc1	-	-	-	-
O=C(c1cccnc1)N1CCCCN2[C@H](CO)[C@@H](c3ccc(C#Cc4ccccn4)cc3)[C@H]2C1	20	-	-	-
CC1=NN(c2ccccc2)C(=O)C1N=Nc1ccccc1 (stereo not drawn)	-	-	-	60
COc1ccc(NC(=O)N(C)C[C@@H]2Oc3ccc(NC(=O)c4ccncc4)cc3CC(=O)N([C@@H](C)CO)C[C@@H]2C)cc1	28	-	-	81
CCOC(=O)N1CCC(N(CCN(C)C)C(=S)Nc2ccccc2C)CC1	-	-	-	.
O=S(=O)(c1cccc(F)c1)N1CC[C@@H]2[C@@H](CO)Nc3ccc(C#Cc4cccc(F)c4)cc3[C@@H]21	23	-	.	-
CCC(=O)Nc1ccc2c(c1)OC[C@H](C)N(C(=O)c1ccccc1F)C[C@H](C)[C@@H](OC)CN(C)C2=O	22	-	-	-
CCC(=O)Nc1ccc2c(c1)OC[C@@H](C)N(C(=O)CN1CCOCC1)C[C@H](C)[C@@H](OC)CN(C)C2=O	-	-	-	-
COc1ccc2c3c([nH]c2c1)[C@@H](CO)N(C(=O)Nc1ccc(F)cc1)CC31CCN(C(=O)Nc2ccc3c(c2)OCO3)CC1	-	-	-	-
O=[N+]([O-])c1ccccc1OCc1nc(-c2cccs2)no1	23	-	-	-
CN1CCN(C(=O)CSc2nc3c(c(=O)n(C)c(=O)n3C)n2C)CC1	-	-	-	.
CN(C(=O)COC(=O)c1ccc(S(=O)(=O)N2CCOCC2)cc1)c1ccccc1	81	-	-	-
COc1cccc(NC(=O)N2C[C@H](O)COC[C@@H]3O[C@H](CC(=O)NC4Cc5ccccc5C4)CC[C@H]32)c1	-	-	-	-
O=C(NCCCN1CCCC1=O)C(=O)Nc1cccc(F)c1	-	-	-	-
CC(=O)OC1CCC2C3CCC4=CC(=O)CCC4(C)C3CCC2(C)[C@]1(C)O (stereo partly drawn)	105.7	-	-	-
